Laboratory results reported in ChEMBL document CHEMBL3580554, “Design, synthesis, and anticonvulsant activity of new hybrid compounds derived from 2-(2,5-dioxopyrrolidin-1-yl)propanamides and 2-(2,5-dioxopyrrolidin-1-yl)butanamides” (J Med Chem, 2015).

What was measured:
Mus musculus [1] = test: Anticonvulsant activity in ip dosed Swiss mouse assessed as protection against seizures measured at 1 hr of time to peak effect by subcutaneous pentylenetetrazole seizure test; format: functional
Mus musculus [2] = test: Anticonvulsant activity in ip dosed Swiss mouse assessed as protection against seizures measured at 1 hr of time to peak effect by 6 Hz test by 6 Hz psychomotor seizure test; format: functional
[3] = Toxicity in ip dosed Swiss mouse assessed as induction of motor performance impairment measured within 60 seconds measured at 1 hr of time to peak effect by Chimney test; format: organism-based; conditions: in vivo
In short: (§1)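 Neurotoxicity (TD50) estimated in mice i.p. by chimney test for motor coordination impairment; protective index calculated as TD50/ED50 for each seizure model.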

[4] = Protective index, ratio of neurotoxic TD50 in Swiss mouse by Chimney test to anticonvulsant ED50 in Swiss mouse measured at 1 hr of time to peak effect by 6 Hz test by 6 Hz psychomotor seizure test; format: toxicity; conditions: in vivo, read-out: Ratio TD50/ED50; in short: as §1
Mus musculus [5] = test: Anticonvulsant activity in ip dosed Swiss mouse assessed as protection against seizures measured at 1 hr of time to peak effect by maximal electroshock test; format: functional

## CC[C@@H](C(N)=O)N1CCCC1=O
Mus musculus [1]
  ED50: > 500 mg/kg
Mus musculus [2]
  ED50: 14.8 mg/kg
[3]
  TD50 at 1 h: > 500 mg/kg
[4]
  selectivity ratio at 1 h: > 33.8
Mus musculus [5]
  ED50: > 500 mg/kg
